Key:
[1] = biological target: Type-1 angiotensin II receptor (Rattus norvegicus) (UniProt P25095); assay: The compound was tested for inhibition of angiotensin II receptor induced pressor response in rat after intravenous administration.
[2] = biological target: Type-1 angiotensin II receptor (Oryctolagus cuniculus) (UniProt P34976); assay: Binding affinity towards Angiotensin receptor from rabbit aorta
[3] = test system: Rattus norvegicus; assay: Percentage peak pressor response in rat after peroral administration at a dose of 0.3 mg/kg of the compound.; assay type: functional; conditions: route oral
In short: (§1)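 Conscious male Sprague-Dawley rats (300–400 g) fitted with arterial and venous catheters. Compound given orally as a suspension in 1 N NaOH–0.5% methocel (10:90). Pressor response to AII (0.1 μg/kg iv) measured before and after dosing. Peak inhibition of the AII response is expressed as a percentage at each dose.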

[4] = test system: Rattus norvegicus; assay: Percentage peak pressor response in rat after intravenous administration at a dose of 0.1 mg/kg of the compound.; assay type: functional
In short: (§2)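 Male Sprague-Dawley rats (300–400 g), conscious, with arterial (blood pressure) and venous (dosing) catheters. Pressor responses to AII 0.1 μg/kg iv recorded before and after iv compound. Vehicle: saturated NaHCO3 15%, saline 35%, water 50%.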

[5] = test system: Rattus norvegicus; assay: Percentage peak pressor response in rat after peroral administration at a dose of 0.03 mg/kg of the compound.; assay type: functional; conditions: route oral
In short: as §1

[6] = test system: Rattus norvegicus; assay: Percentage peak pressor response in rat after peroral administration at a dose of 0.1 mg/kg of the compound.; assay type: functional; conditions: route oral
In short: as §1

[7] = test system: Rattus norvegicus; assay: Percentage peak pressor response in rat after intravenous administration at a dose of 0.3 mg/kg of the compound.; assay type: functional
In short: as §2

[8] = test system: Rattus norvegicus; assay: Percentage peak pressor response in rat after intravenous administration at a dose of 0.03 mg/kg of the compound.; assay type: functional
In short: as §2

Type-1 angiotensin II receptor (Rattus norvegicus), sequence (P25095 whole entry, looked up): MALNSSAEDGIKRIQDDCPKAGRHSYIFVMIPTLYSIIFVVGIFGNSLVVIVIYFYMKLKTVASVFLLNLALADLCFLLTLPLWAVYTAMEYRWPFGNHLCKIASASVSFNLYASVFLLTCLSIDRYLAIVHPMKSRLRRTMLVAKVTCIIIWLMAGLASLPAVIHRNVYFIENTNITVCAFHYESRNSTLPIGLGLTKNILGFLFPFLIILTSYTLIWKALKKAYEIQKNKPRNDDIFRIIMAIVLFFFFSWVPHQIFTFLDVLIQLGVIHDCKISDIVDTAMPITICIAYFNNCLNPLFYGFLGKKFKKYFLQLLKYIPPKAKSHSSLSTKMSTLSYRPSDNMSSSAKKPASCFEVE
Type-1 angiotensin II receptor (Oryctolagus cuniculus), sequence (P34976 whole entry, looked up): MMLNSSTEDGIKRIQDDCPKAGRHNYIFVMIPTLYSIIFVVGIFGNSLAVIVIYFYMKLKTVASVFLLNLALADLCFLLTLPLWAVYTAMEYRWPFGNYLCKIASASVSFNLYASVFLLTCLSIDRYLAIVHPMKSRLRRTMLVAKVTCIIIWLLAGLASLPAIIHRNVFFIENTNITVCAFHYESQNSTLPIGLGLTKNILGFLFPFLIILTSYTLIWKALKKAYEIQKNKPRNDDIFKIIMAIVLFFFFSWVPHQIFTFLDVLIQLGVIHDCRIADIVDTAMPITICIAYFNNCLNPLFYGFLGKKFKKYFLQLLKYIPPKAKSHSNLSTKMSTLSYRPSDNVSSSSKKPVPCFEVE

Row | Compound | ED50 [1] | IC50 [2] | further results
1 | CCCc1nc2ccc(C)nc2n1Cc1ccc(-c2ccccc2-c2nn[nH]n2)cc1 | 1 mg/kg | 2 nM | 
2 | CCCCc1nc2c(C)cc(C)nc2n1Cc1ccc(-c2ccccc2-c2nn[nH]n2)cc1 | 0.45 mg/kg | 0.5 nM | 
3 | CCc1nc2c(C)cc(C)nc2n1Cc1ccc(-c2ccccc2-c2nn[nH]n2)cc1 [L-158809] |  |  | Peak inhibition [3]: 92%; Peak inhibition [4]: 85%; Peak inhibition [5]: 52%; Peak inhibition [6]: 75%; Peak inhibition [7]: 99%; Peak inhibition [8]: 36%
4 | CCCc1nc2cccnc2n1Cc1ccc(-c2ccccc2-c2nn[nH]n2)cc1 |  | 8 nM | 

Further lines, with some results ahead:

Row | ED50 [1] | IC50 [2] | Compound | further results
5 |  | 1 nM | CCCc1nc2c(C)ccnc2n1Cc1ccc(-c2ccccc2-c2nn[nH]n2)cc1 | 
6 |  | 6 nM | CCCCC1=NC(Cl)C(C(=O)O)N1Cc1ccc(-c2ccccc2-c2nn[nH]n2)cc1 (stereo not given) | 
7 | 0.087 mg/kg | 0.3 nM | CCCc1nc2c(C)cc(C)nc2n1Cc1ccc(-c2ccccc2-c2nn[nH]n2)cc1 | 

— ChEMBL document CHEMBL1125216, “Potent, orally active imidazo[4,5-b]pyridine-based angiotensin II receptor antagonists” (J Med Chem, 1991)
